Assay outcomes: PubChem BioAssay, The Scripps Research Institute Molecular Screening Center
HTR1E agonist – 5-HT1E receptor agonists, primary screen, cell-based, HTS. 5-hydroxytryptamine receptor 1E (Homo sapiens), P28566. CHO 5-HT1E Ga15 NFAT-bla reporter, FRET; 0% DMSO wells, 100% control agonist wells. activation, % at 6 µM. hit rate 0.69% among 65,000. AID 574, 2007;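 active = activation above a set limit, the screen-wide mean activation plus 3 SD, cut at about 8.5% in these data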;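 note: 100% = positive control agonist at 1 µM giving full maximal response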
Target sequence (P28566 whole entry, looked up): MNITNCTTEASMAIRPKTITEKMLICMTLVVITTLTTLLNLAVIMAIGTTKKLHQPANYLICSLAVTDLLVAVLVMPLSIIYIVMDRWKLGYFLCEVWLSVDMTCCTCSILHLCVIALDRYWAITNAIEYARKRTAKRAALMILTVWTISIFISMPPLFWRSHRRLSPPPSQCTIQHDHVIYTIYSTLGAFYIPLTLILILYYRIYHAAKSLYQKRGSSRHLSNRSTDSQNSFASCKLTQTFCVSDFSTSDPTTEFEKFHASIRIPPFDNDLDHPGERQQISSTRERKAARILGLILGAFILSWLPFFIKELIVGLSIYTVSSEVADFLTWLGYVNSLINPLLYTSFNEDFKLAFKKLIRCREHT
HTR1A agonist – human 5-HT1a receptor agonists, primary screen, cell-based, CHO, Ga15 NFAT-bla reporter | activation, % at 10 µM | CHO 5-HT1a Ga15 NFAT-bla reporter, FRET ratio; 0% basal, 100% maximal reference agonist | AID 567, 2006 | hit rate 0.56% among 65,000;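 active = activation above the screen-wide mean activation plus 3 SD, cut at about 19% in these data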;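 note: 0% = DMSO wells and 100% = 5-CT at EC100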
HTR1E antagonist – 5-HT1E receptor antagonists, primary screen, cell-based, HTS. 5-hydroxytryptamine receptor 1E (Homo sapiens), P28566. CHO 5-HT1E Ga15 NFAT-bla reporter, FRET, antagonist. inhibition, % at 6 µM. hit rate 0.99% among 65,000. AID 571, 2007;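 active = inhibition above a set limit, the mean inhibition across every tested compound plus 3 SD, cut at about 29% in these data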;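 note: signal is the 460 over 535 nm emission ratio of beta-lactamase substrate; 0% = agonist plus DMSO wells and 100% = wells without agonist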
5HT1a antag – human 5-HT1a receptor antagonists, primary screen, cell-based, CHO, Ga15 NFAT-bla reporter | CHO 5-HT1a Ga15 NFAT-bla reporter, antagonist mode | inhibition, % at 10 µM | hit rate 0.68% among 62,000;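 active = inhibition above the mean of all tested compounds plus 3 SD, cut at about 43% in these data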;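 note: receptor stimulated by 5-CT agonist at 100 nM near EC80; beta-lactamase reporter measured by ratiometric fluorescence of a cleavable substrate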
S1P3 agonist – human S1P3 receptor agonists, primary screen, cell-based, primary and confirmation, NFAT-BLA reporter; Sphingosine 1-phosphate receptor 3 (Homo sapiens), Q99500; S1P3 NFAT-BLA reporter cells, agonism, FRET ratio; relative to 1 µM S1P, basal subtracted; activation, % at 4.5 µM; hit rate 0.1% among 60,000; AID 373, 2006;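 active = activation above the screen-wide mean plus 3 SD, cut at about 4.5% in these data, passing the limit was not always enough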
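Benchmarks: high control 1 µM S1P / System: stable CHO line with human S1P3, Gα16, NFAT-BLA reporter / Dosing: single compound concentration, 4.5 µM final / Timing: 4 h compound at 37 °C, 2 h substrate at RT / Measured by: FRET β-lactamase substrate fluorescence, excitation 405 nm, 460/535 nm emission ratio, background-subtracted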
Active calls of the source: *. Compounds with a hit are over-represented: about 2.6% of the library has one in this group of screens.

How did CCCCC1(CN2CCCC2=O)C(=O)NC(=O)NC1=O do in these assays?
HTR1E agonist: -1.5; HTR1A agonist: -0.8; HTR1E antagonist: 12.8; S1P3 agonist: -3.9

Results for CCn1nc(-c2cccs2)nc2c(=O)n(C)c(=O)nc1-2 ?
HTR1E agonist: 1.3; HTR1A agonist: 10.7; HTR1E antagonist: 95.9*; 5HT1a antag: 81.9*; S1P3 agonist: -2.1

What do the screens show for `CC(C)[C@@]1(NC(=O)[C@@H]2C[C@@H]3c4cccc5[nH]cc(c45)C[C@H]3N(C)C2)O[C@@]2(O)[C@@H]3CCCN3C(=O)[C@H](Cc3ccccc3)N2C1=O`?
HTR1E agonist: 1.7; HTR1A agonist: 95.9*; HTR1E antagonist: -11.6; S1P3 agonist: 0.2

How did CC(C)[C@@]1(NC(=O)[C@@H]2C=C3c4cccc5[nH]cc(c45)C[C@H]3N(C)C2)O[C@@]2(O)[C@@H]3CCCN3C(=O)[C@H](Cc3ccccc3)N2C1=O do in these assays?
HTR1E agonist: 9.1*; HTR1A agonist: 112.9*; HTR1E antagonist: 7.3; S1P3 agonist: -1.5

What do the screens show for `COc1cc2c(cc1OC)-c1c(OC)c(OC)cc3c1C(C2)N(C)CC3` (centres undefined)?
HTR1E agonist: 25.1*; HTR1A agonist: 6.3; HTR1E antagonist: 23.5; 5HT1a antag: 2.6; S1P3 agonist: 0.3

How did CC(C)OC(=O)C1C(=O)NC2(C)CC1c1ccccc1O2 (centres undefined) do in these assays?
HTR1E agonist: 0.5; HTR1A agonist: 1.1; HTR1E antagonist: -0.5; 5HT1a antag: -5.8

How did COc1ccc(C2C(C(=O)N3CCC4(CC3)OCCO4)CC(=O)N2c2ccc(OC)cc2)cc1 (centres undefined) do in these assays?
HTR1E agonist: 0.9; HTR1A agonist: 2.8; HTR1E antagonist: -0.8; 5HT1a antag: -25.3

What do the screens show for `O[C@@H]1CCCC[C@H]1N1CCC(c2ccccc2)CC1`?
HTR1E agonist: -0.2; HTR1A agonist: -0.8; HTR1E antagonist: 5.2; 5HT1a antag: 8.7; S1P3 agonist: -0.4

Results for CCCCc1nc(N2CCNCC2)c(C#N)c2c1CSC(C)(C)C2 ?
HTR1E agonist: 10.2*; HTR1A agonist: -1.5; HTR1E antagonist: 9.2; S1P3 agonist: -2.6

What do the screens show for `CC1CN(O)C2CCc3nonc3C12O` (centres undefined)?
HTR1E agonist: -0.4; HTR1A agonist: 0.8; HTR1E antagonist: -5.1; 5HT1a antag: 8.8; S1P3 agonist: -0.4

What do the screens show for `CC(=O)OC1(Cc2ccccc2)CN2CCC1c1ccccc12` (centres undefined)?
HTR1E agonist: -0.1; HTR1A agonist: -1.2; HTR1E antagonist: -1.9; S1P3 agonist: -1.2

Results for CC(C)(C)c1nc(N2CCN(C(=O)c3ccco3)CC2)c2nnn(Cc3ccccc3Cl)c2n1 ?
HTR1E agonist: -0.5; HTR1A agonist: 3.9; HTR1E antagonist: -10.9; 5HT1a antag: -4.7; S1P3 agonist: -0.3

Results for COc1ccccc1N1CCN(Cc2cccc(OC)c2O)CC1 ?
HTR1E agonist: 12.6*; HTR1A agonist: 2.5; HTR1E antagonist: 5.2; 5HT1a antag: 32.1; S1P3 agonist: -1.1

What do the screens show for `O=C(CCCN1CCC2(CC1)C(=O)NCN2c1ccccc1)c1ccc(F)cc1`?
HTR1E agonist: 16.0*; HTR1A agonist: -1.6; HTR1E antagonist: -30.4; S1P3 agonist: -0.5

What do the screens show for `Cn1c(O)c(C(=NCCN2CCCCC2)c2ccccc2Cl)c(=O)n(C)c1=O`?
HTR1E agonist: -0.9; HTR1A agonist: -0.5; HTR1E antagonist: -11.2; 5HT1a antag: 42.9*; S1P3 agonist: -0.2

How did CC(C)(C)c1ccc(O)c(CN2CCN(c3ccccc3)CC2)c1 do in these assays?
HTR1E agonist: 4.2; HTR1A agonist: -2.5; HTR1E antagonist: -4.0; 5HT1a antag: 64.2*; S1P3 agonist: -0.3

How did O=C(Cn1cnc2sc3c(c2c1=O)CCCC3)NCCC(=O)N1CCC2(CC1)OCCO2 do in these assays?
HTR1E agonist: -0.5; HTR1A agonist: -3.8; HTR1E antagonist: -9.8; 5HT1a antag: 0.0; S1P3 agonist: -0.7

Results for COc1ccc(CC2C(=O)N(C)C(=O)N(C)C2=O)c(OC)c1 ?
HTR1E agonist: 0.0; HTR1A agonist: 22.3*; HTR1E antagonist: -4.5; 5HT1a antag: -51.5; S1P3 agonist: -0.5

Results for CC(C)[C@H]1C(=O)N2CCC[C@H]2[C@]2(O)O[C@](NC(=O)[C@@H]3C=C4c5cccc6[nH]cc(c56)C[C@H]4N(C)C3)(C(C)C)C(=O)N12 ?
HTR1E agonist: 4.0; HTR1A agonist: 102.4*; HTR1E antagonist: -1.2; S1P3 agonist: 18.0

How did CN1CCC2(CC1)NC(=O)C1=C(CN(C)CC1)N2 do in these assays?
HTR1E agonist: -0.5; HTR1A agonist: -0.8; HTR1E antagonist: 0.9; 5HT1a antag: -9.8; S1P3 agonist: -0.3

What do the screens show for `NCC(CC(=O)O)c1ccc(Cl)cc1` (centres undefined)?
HTR1E agonist: -0.1; HTR1A agonist: -2.2; HTR1E antagonist: -4.9; S1P3 agonist: -1.8

What do the screens show for `COc1ccc(CC2C(=O)NC(=O)NC2=O)c(OC)c1`?
HTR1E agonist: -0.5; HTR1A agonist: -4.8; HTR1E antagonist: 1.5; 5HT1a antag: -9.4; S1P3 agonist: -0.9

Results for CN(C)c1ccc(CN2CC=C(c3ccc(F)cc3)CC2)cc1 ?
HTR1E agonist: 4.5; HTR1A agonist: -0.7; HTR1E antagonist: -5.0; 5HT1a antag: 8.6; S1P3 agonist: -1.3

Results for CN1CCN(CC(=O)Nc2ccc(Cl)cc2C(=O)c2ccccc2)CC1 ?
HTR1E agonist: 10.4*; HTR1A agonist: 1.9; HTR1E antagonist: -4.4; 5HT1a antag: -3.5; S1P3 agonist: -1.0

Results for COc1ccccc1N1CCN(Cc2ccccc2F)CC1 ?
HTR1E agonist: 17.8*; HTR1A agonist: 1.2; HTR1E antagonist: -5.5; 5HT1a antag: 6.2; S1P3 agonist: -0.9

What do the screens show for `Cc1cccnc1-n1c(CN2C(=O)c3ccccc3C2=O)nc2ccccc2c1=O`?
HTR1E agonist: 0.7; HTR1A agonist: -0.3; HTR1E antagonist: -3.8; 5HT1a antag: -10.7; S1P3 agonist: -0.3

Results for COc1cc2nc(CN3CC=C(c4ccccc4)CC3)[nH]c(=O)c2cc1OC ?
HTR1E agonist: 0.4; HTR1A agonist: 1.1; HTR1E antagonist: 1.0; 5HT1a antag: 44.1*; S1P3 agonist: 0.8

Results for Cc1[nH]c2ccccc2c1C1=CCNCC1 ?
HTR1E agonist: 90.6*; HTR1A agonist: 0.4; HTR1E antagonist: -8.7; 5HT1a antag: -15.9; S1P3 agonist: 0.5

Results for CCCCC12CNCC(C)(CNC1)C2=O ?
HTR1E agonist: 0.3; HTR1A agonist: 86.3*; HTR1E antagonist: -7.5; 5HT1a antag: -12.3; S1P3 agonist: 0.2
